The source of these data is ChEMBL document CHEMBL1144035, “Synthesis, cytostatic and anti-HCV activity of 6-(N-substituted aminomethyl)-, 6-(O-substituted hydroxymethyl)- and 6-(S-substituted sulfanylmethyl)purine nucleosides” (Bioorg Med Chem, 2008).

The term EC50 denotes the concentration at which the effect is half-maximal. The low end stands for higher potency in that assay, the high end for lower potency in that assay. The IC50 is the concentration at which inhibition is half-maximal. A word on the CC50: it is the concentration that lowers cell viability or growth by half. A lower CC50 goes with harm at low concentration.

Calls of active or inactive are those of the source. The calls are words filed in the database; no cut-off is given here.

For one test, the system named is HeLa. Put plainly: Cytostatic activity in human HeLa S3 cells assessed as inhibition of cell growth after 48 hrs by XTT assay. It counts as functional, cell-based. In general terms: Tetrazolium dyes change colour on reduction, which living cells bring about.
Test [1] deals with HL-60. The test can be described thus: Cell cycle arrest in human HL60 cells by accumulation at G1 phase at 1 umol/L by flow cytometry relative to control. It counts as functional. In a few lines:
(§1)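 HL-60 cells exposed to compound for 72 h at the single concentration in the line; the cell-cycle phase fraction is reported as a change relative to untreated control cells.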

The next test concerns Hepatitis C virus. The test can be described thus: Antiviral activity against Hepatitis C virus 1b after 3 days. The class given is functional, organism-based, Hepacivirus hominis. The conditions noted are these: genotype 1b, 72 h.
Test [2] relates to CCRF-CEM. Put plainly: Cytostatic activity in human CCRF-CEM cells assessed as inhibition of cell growth after 72 hrs by XTT assay. The class given is functional, cell-based.
Test [3] deals with HL-60. The test can be described thus: Cell cycle arrest in human HL60 cells by accumulation at G2/M phase at 1 umol/L by flow cytometry relative to control. The class given is functional. An outline of the steps: as §1
For orientation: A flow cytometer gives signals particle by particle.

Test [4] is described as follows: Cytotoxicity against human Huh7 cells after 3 days by MTT method. It counts as functional. The conditions noted are these: Huh-7, 72 h. In a few lines: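 Cellular toxicity was read by MTT in Huh-7 cells carrying the con-1 HCV replicon, in duplicate (N = 2).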
In test [5] the test system is CCRF-CEM. The test can be described thus: Cytostatic activity in human CCRF-CEM cells assessed as inhibition of cell growth after 72 hrs. It counts as functional, cell-based. An outline of the steps:
(§2)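 Cultures from ATCC lines: mouse leukaemia L1210 (CCL 219), human promyelocytic leukaemia HL60 (CCL 240) and human T-lymphoblastoid CCRF-CEM (CCL 119). Growth inhibition was estimated from the cell count in a haematological analyzer (haemocytometer).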

The subject of test [6] is HL-60. The test can be described thus: Cell cycle arrest in human HL60 cells by accumulation at G1 phase after 72 hrs by flow cytometry. It counts as functional, cell-based.
Test [7] deals with HL-60. Put plainly: Cell cycle arrest in human HL60 cells by accumulation at G1 phase at 2.5 umol/L after 72 hrs by flow cytometry. It counts as functional.
The test system of test [8] is HL-60. The test can be described thus: Cell cycle arrest in human HL60 cells by accumulation at S phase at 2.5 umol/L after 72 hrs by flow cytometry. It counts as functional.
Test [9] relates to HL-60. Put plainly: Cell cycle arrest in human HL60 cells by depletion of cells at S phase after 72 hrs by flow cytometry. It counts as functional, cell-based.
In test [10] the test system is HL-60. Put plainly: Cell cycle arrest in human HL60 cells by accumulation at G1 phase at 5 umol/L after 72 hrs by flow cytometry. It counts as functional.
The subject of test [11] is HL-60. The test can be described thus: Cell cycle arrest in human HL60 cells by accumulation at G2/M phase at 2.5 umol/L after 72 hrs by flow cytometry. It counts as functional.
Test [12] relates to HL-60. The test can be described thus: Cell cycle arrest in human HL60 cells by accumulation at S phase at 1 umol/L by flow cytometry relative to control. It counts as functional. An outline of the steps: as §1
A further test relates to MT4. Put plainly: Cytotoxicity against human MT4 cells after 4 days. To be noted: MT4, 96 h. It counts as functional. In a few lines:
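Cellular toxicity was measured in MT-4 cells, N = 2.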

Test [13] concerns HL-60. Put plainly: Cytostatic activity in human HL60 cells assessed as inhibition of cell growth after 72 hrs by XTT assay. The conditions noted are these: HL-60, 72 h. It counts as functional, cell-based.
The test system of test [14] is HL-60. The test can be described thus: Cell cycle arrest in human HL60 cells by accumulation at G1 phase at 1 umol/L after 72 hrs by flow cytometry. It counts as functional.
The next test relates to L1210. Put plainly: Cytostatic activity in mouse L1210 cells assessed as inhibition of cell growth after 72 hrs. The conditions noted are these: for IC50: L1210, 72 h. The class given is functional, cell-based. An outline of the steps: as §2
Test [15] concerns HL-60. The test can be described thus: Cell cycle arrest in human HL60 cells by accumulation at S phase at 5 umol/L after 72 hrs by flow cytometry. It counts as functional.
Test [16] deals with HL-60. The test can be described thus: Cell cycle arrest in human HL60 cells by accumulation at S phase at 1 umol/L after 72 hrs by flow cytometry. The class given is functional.
The test system of test [17] is HL-60. Put plainly: Cell cycle arrest in human HL60 cells by accumulation at G2/M phase at 1 umol/L after 72 hrs by flow cytometry. The class given is functional.
The test system of test [18] is HL-60. Put plainly: Cell cycle arrest in human HL60 cells by accumulation at G2/M phase at 5 umol/L after 72 hrs by flow cytometry. It counts as functional.
In test [19] the test system is HL-60. Put plainly: Cytostatic activity in human HL60 cells assessed as inhibition of cell growth after 72 hrs. The class given is functional, cell-based. To be noted: for IC50: HL-60, 72 h. In a few lines:
as §2

Test [20] deals with HL-60. The test can be described thus: Cell cycle arrest in human HL60 cells by accumulation at S phase at 3 umol/L by flow cytometry relative to control. The class given is functional. An outline of the steps: as §1
Test [21] deals with HL-60. The test can be described thus: Cell cycle arrest in human HL60 cells by accumulation at G1 phase at 3 umol/L by flow cytometry relative to control. The class given is functional. In a few lines: as §1
Test [22] has as its system HL-60. The test can be described thus: Cell cycle arrest in human HL60 cells by accumulation at G2/M phase at 3 umol/L by flow cytometry relative to control. The class given is functional. In a few lines:
as §1

For test [23], the system named is HL-60. Put plainly: Cell cycle arrest in human HL60 cells by accumulation at G1 phase at 22.5 umol/L by flow cytometry relative to control. The class given is functional. In a few lines: as §1
Test [24] concerns HL-60. The test can be described thus: Cell cycle arrest in human HL60 cells by accumulation at G2/M phase at 22.5 umol/L by flow cytometry relative to control. It counts as functional. An outline of the steps: as §1
For test [25], the system named is HL-60. Put plainly: Cell cycle arrest in human HL60 cells by accumulation at S phase at 22.5 umol/L by flow cytometry relative to control. It counts as functional. An outline of the steps:
as §1

As for `[N-]=[N+]=NCc1ncnc2c1ncn2[C@@H]1O[C@H](CO)[C@@H](O)[C@H]1O`, in the test with HeLa, the result was inactive. For the same molecule, the Activity in the test with HL-60 [1] was determined as 1.57%; in the test on HL-60 [3] it was 1.3%; with HL-60 [7], 33%; in the test with HL-60 [8], 59%; with HL-60 [10] it was 24%; with HL-60 [11], 8%. Also, the Activity turned out to be 0.63% in the test on HL-60 [12]; 54% in the test on HL-60 [14]; 69% with HL-60 [15]; 37% in the test on HL-60 [16]; 10% with HL-60 [17]; 8% with HL-60 [18]. Also, in the test on Hepatitis C virus, the EC50 is 6 µM. Also, the IC50 was found to be 0.34 µM in the test with CCRF-CEM [2]; 0.39 µM in the test on CCRF-CEM [5]; 0.78 µM with HL-60 [13]; 1.59 µM with L1210; 1.88 µM in the test with HL-60 [19]. Also, the CC50 in test [4] is above 250 µM; with MT4, 32 µM. Moreover, the result in the test with HL-60 [6] and in the test on HL-60 [9] was Active.

`OC[C@H]1O[C@@H](n2cnc3c(Cn4ccc5ccccc54)ncnc32)[C@H](O)[C@@H]1O`: the outcome in the test on HeLa and in the test on L1210 was inactive. In the test on Hepatitis C virus, this molecule yielded a concentration for a half-maximal effect (EC50) of 7.6 µM. Also, the IC50 with CCRF-CEM [2] was 1.96 µM; in the test on CCRF-CEM [5], 3.4 µM; with HL-60 [13], 9.1 µM; with HL-60 [19], 5.7 µM. For the same molecule, the CC50 in [4] is above 250 µM; in the test with MT4 it was 45 µM.

Take `CN(Cc1ncnc2c1ncn2[C@@H]1O[C@H](CO)[C@@H](O)[C@H]1O)c1ccccc1`: the result in the test on HeLa, in the test on CCRF-CEM [5] and in the test with L1210 was inactive. Further, the figures for the Activity in the test on HL-60 [20], in the test on HL-60 [21] and in the test with HL-60 [22] were 0.87%, 1.12% and 1.08%, respectively. This molecule yielded an EC50 in the test with Hepatitis C virus of 21 µM. This molecule displayed a CC50 in test [4] of 21 µM. In addition, the IC50 with HL-60 [13] stood at 3.4 µM; in the test on HL-60 [19], 4 µM.

As for `OC[C@H]1O[C@@H](n2cnc3c(CSCc4ccccc4)ncnc32)[C@H](O)[C@@H]1O`, the result in the test on HeLa and in the test on L1210 was inactive. For the same molecule, the figures for the Activity in the test with HL-60 [23], in the test on HL-60 [24] and in the test with HL-60 [25] were 1.99%, 0.88% and 0.43%, respectively. In addition, the EC50 in the test on Hepatitis C virus was above 100 µM. Moreover, the IC50 worked out at 4.65 µM in the test with CCRF-CEM [2], 9.2 µM with CCRF-CEM [5], 19.2 µM in the test with HL-60 [13] and 10.7 µM in the test on HL-60 [19]. This molecule showed a CC50 in [4] above 100 µM. In the test with HL-60 [6], the result was Active.

With `COCc1ncnc2c1ncn2[C@@H]1O[C@H](CO)[C@@H](O)[C@H]1O`, the outcome in the test with HeLa and with L1210 was inactive. The EC50 in the test with Hepatitis C virus was 13 µM. The IC50 with CCRF-CEM [2] is 1.14 µM; in the test with CCRF-CEM [5], 6 µM; with HL-60 [13], 1.68 µM; in the test on HL-60 [19], 13 µM. Besides, the CC50 in test [4] is above 100 µM. Besides, the outcome with HL-60 [6] and in the test on HL-60 [9] was Active.

With `CSCc1ncnc2c1ncn2[C@@H]1O[C@H](CO)[C@@H](O)[C@H]1O`, in the test on HeLa, the outcome was inactive. Further, in the test with Hepatitis C virus, the EC50 is 10 µM. The IC50 in the test with CCRF-CEM [2] was 3.2 µM; with CCRF-CEM [5], 15 µM; in the test with HL-60 [13], 5 µM; in the test on L1210, above 30 µM; with HL-60 [19], 13.4 µM. The cytotoxic concentration (CC50) was above 100 µM in test [4] and 32 µM in the test on MT4.

Turning to `OCCN(CCO)Cc1ncnc2c1ncn2[C@@H]1O[C@H](CO)[C@@H](O)[C@H]1O`, in the test on HeLa, the result was inactive. Moreover, the midpoint of the response with Hepatitis C virus, the EC50, lay at 15 µM. Besides, the IC50 in the test with CCRF-CEM [2] was determined as 3.72 µM; in the test with CCRF-CEM [5] it was 6.7 µM; with HL-60 [13], 4.37 µM; in the test on L1210 it was 14.3 µM; with HL-60 [19], 14.7 µM. In [4], this molecule had a half-maximal cytotoxic concentration (CC50) of 10 µM. The result in the test on HL-60 [6] and in the test on HL-60 [9] was Active.

Regarding `OCCSCc1ncnc2c1ncn2[C@@H]1O[C@H](CO)[C@@H](O)[C@H]1O`, the result in the test on HeLa, in the test on CCRF-CEM [5], in the test on L1210 and in the test with HL-60 [19] was inactive. Further, a half-maximal response in the test on Hepatitis C virus (EC50) required 46 µM. Moreover, the CC50 (in [4]; in the test with MT4) was above 100 µM each time.
